T cell HTS = modulates CD8 T cell binding to vesicles; actives 0.068% (n = 330,000); 2C CD8+ T cell-vesicle binding, flow cytometry; stronger effect = lower value; response (vesicle binding), % at 7 µM;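 active = response, share of CD8 T cells binding vesicles, and their 90th percentile fluorescence all below set limits, cut at about 80% in these data, passing the limit was not always enough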;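 also: values below 100% mean blocked vesicle binding to the CD8+ T cells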
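Read-out – percent CD8+ FL2 mean versus row control · System – murine 2C transgenic CD8+ T lymphocytes · Times – 1.5 h cell–vesicle binding at 37 °C, then 20 min icy labelling · Control set – naked vesicles low, QL9 vesicles with vehicle high · Detection – cytometric PE anti-B7-1 and Alexa647 anti-CD8 signals after 1% paraformaldehyde fixation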
GPR7 antag = blocks human GPR7 receptor signaling; actives 1.1% (n = 290,000); inhibition, % at 4.4 µM; P48145; GPR7-expressing cells, fluorescence antagonist assay; in the data active = inhibition above about 16%, passing the limit was not always enough;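 also: cells stimulated with the agonist NPW; 0% = agonist with vehicle and 100% = vehicle without agonist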
CHT allo act = allosterically activates the human high affinity choline transporter | Q9GZV3 | CHT-expressing cells, membrane potential dye, choline EC20; stronger effect = higher value; LV-AA mutant CHT in HEK293 cells | B-score at 10 µM | actives 0.49% (n = 310,000);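 active = initial fluorescence not abnormally high and integrated response B-score, plate-corrected, over 3 SD above library mean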
Pemphigus Ab inh = human desmoglein-3 autoantibody binding inhibition. DSG3-coupled beads, scFv-anti-DSG3-GFP binding, flow cytometry; stronger effect = lower value. P32926. binding (percent of control), % at 10 µM. actives 0.48% (n = 310,000);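 active = binding more than 3 SD below its plate's average and above zero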;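 also: hits lower antibody fragment binding to DSG3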
pCIP destab = p/CIP protein destabilization. Q05BA5. F442A p/CIP-EGFP cells, EGFP fluorescence, 16 h. decrease of EGFP signal, % at 10 µM. actives 0.01% (n = 290,000). AID 1984;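 active = EGFP signal decrease of at least 30% at 10 µM or well 3 SD below plate mean, unless failing retest; inactive = the rest, including hits failing retest or dose response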
CHT block = inhibits the human high affinity choline transporter. CHT-expressing cells, membrane potential dye, choline response; stronger effect = lower value. B-score at 10 µM. Q9GZV3. actives 0.86% (n = 310,000);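 active = B-score over 3 SD under the library average, and starting fluorescence ratio not unusually high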;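 also: choline stimulus applied at its EC90 after an EC20 pre-addition; B-score computed on integrated fluorescence ratio after choline addition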
CHT act confirm = human CHT activation, confirmatory screen; AID 504833; actives 91% (n = 2,500); shares compounds with CHT allo act; activation, % at 10 µM; CHT-expressing cells, membrane potential dye fluorescence (FDSS); % of choline EC20–EC90 response window; HEK293 expressing CHT LV-AA mutant; choline added at its EC20;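 active = primary screen active, with duplicate mean activation above negative control mean plus 3 SD, cut at about 11% in these data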
HEK293 MP dye = CHT activator counter-screen hit in parental HEK293 cells; shares compounds with CHT allo act; membrane potential dye fluorescence (FDSS); measured after EC20 choline addition; ratio readout change at 10 µM, hits read low; actives 62% (n = 2,500);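 active = duplicate-averaged ratio beyond 3 SD from buffer wells, up or down, though filed actives are nearly all decreases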
Active calls of the source: *; i = inactive; / = no result given. A selection: hits, their analogues and other compounds. The true share with any hit is near 2.3%.

SMILES | T cell HTS | GPR7 antag | CHT allo act | Pemphigus Ab inh | pCIP destab | CHT block | CHT act confirm | HEK293 MP dye
c1cc2c3c(cccc3c1)C(N1CCCCCC1)=N2 | 444 | 32* | i | 112 | -8 | i | 50* | -57*
C=CC[n+]1c(-c2ccc(OC)c(OC)c2)csc1NNC(=O)Nc1ccccc1 | 478 | -22 | i | 103 | -7 | i | 8 | i
O=C(CSc1nnc(-c2ccc(Cl)cc2)n1Cc1ccco1)Nc1ccc2c(c1)OCCO2 | 127 | 4 | i | 106 | -5 | i | / | /
Cn1c(=N)n(CC(=O)c2ccc(Br)cc2)c2ccccc21 | 346 | / | i | 106 | / | i | / | /
Cc1ccc([C@H]2C[C@H](O)[C@@H](n3cc(COC(=O)c4ccccc4)nn3)CN2Cc2cccs2)cc1 | / | / | / | 101 | / | / | / | /
CC(=O)N=c1c(C#N)cc2c(=O)n3cccc(C)c3nc2n1Cc1ccco1 | 370 | -11 | i | 102 | 4 | i | 47* | -36*
CC1CCN(Cc2cc(=O)oc3cc4c(cc23)CCCC4)CC1 | 333 | -4 | i | 117 | -11 | i | / | /
Cc1ccc2c(CN3CCN(CCO)CC3)cc(=O)oc2c1C | / | -9 | 8.9* | 103 | -7 | i | 54* | -59*
CC(=O)Oc1ccc2c(c1)C(=O)CCCCCC(=O)O2 | / | / | / | 106 | / | / | / | /
CCCCCC(=O)Cc1cc(O)cc2c1C(=O)Oc1cc(O)c(C(=O)O)c(CCCCC)c1O2 | 101 | / | i | / | 5 | i | 30* | -50*
COCCNC(=O)/C(C#N)=C/c1c(N2CCCCCC2)nc2c(C)cccn2c1=O | 57 | -21 | i | 97 | -1 | i | / | /
CC[n+]1c(C)n(-c2ccccc2)c2ccc(C(=O)OC)cc21 | 254 | -6 | 7.5* | 96 | 0 | i | 32* | -29*
CN(C)c1cccc2c(/C=N/O)ccc(N(C)C)c12 | 263 | -2 | i | 100 | -20 | i | 50* | -41*
C#Cc1ccc(CN2CCCC(C(=O)Nc3ccccc3Oc3cccnc3)C2)cc1 (centres undefined) | 392 | -5 | i | 97 | -13 | i | 17* | i
CCOc1cc(/C=N/NC(N)=O)ccc1OC(=O)c1ccc(C)cc1 | 578 | 4 | i | / | 6 | i | / | /
O=C(Cc1ccc(Cl)cc1)NCC(=O)N1CCC2(CC1)NCCc1[nH]cnc12 | / | / | / | 105 | / | / | / | /
CC[C@H]1CN2CCc3cc(OC)c(OC)cc3C2C[C@@H]1C[C@H]1NCCc2cc(OC)c(OC)cc21 (some centres undefined) | 471 | / | 14* | 101 | / | i | 41* | -43*
Cc1ccnc2nc(C(=O)Nc3ccc(S(=O)(=O)N4CCCC4)cc3)nn12 | 233 | -8 | 9.9* | 101 | -11 | i | 27* | -21*
COc1cc(CC(=O)Nc2cc(S(=O)(=O)N3CCOCC3)ccc2N2CCCC2)cc(OC)c1OC | / | / | / | 107 | / | / | / | /
O=C(O)/C=C/C(=O)Nc1ccc2c(c1)C(=O)c1ccccc1C2=O | 244 | -13 | i | 102 | -20 | i | 28* | -27*
COc1ccc(NC(=O)CSc2nnc(-c3ccco3)c(-c3ccco3)n2)cc1OC | 198 | 5 | i | 123 | 2 | i | / | /
N#Cc1c(C(F)(F)F)cc(-c2ccc(F)cc2)[nH]c1=O | 186 | -3 | i | 98 | 10 | i | / | /
Cc1cccn2cc(CNc3ccccc3)nc12 | 156 | -1 | i | 102 | 8 | i | 31* | -26*
CCn1cc(S(=O)(=O)c2ccc(OC)cc2)c(=O)c2cc(F)c(N3CCN(C)CC3)cc21 | 322 | -9 | i | / | -12 | i | 59* | -48*
O=C(NCc1ccncc1)C(=O)NCC1OCCN1S(=O)(=O)c1ccccc1 (centres undefined) | / | / | / | 102 | / | / | / | /
SMILES | T cell HTS | GPR7 antag | CHT allo act | Pemphigus Ab inh | pCIP destab | CHT block | CHT act confirm | HEK293 MP dye
COc1ccc(C(CNC(=O)c2cccc(NS(=O)(=O)c3ccccc3)c2)N2CCCC2)cc1 (centres undefined) | / | / | / | 129 | / | / | / | /
COc1ccc(C#CC2=CC(=O)CC(C)(C)C2)cc1 | / | / | / | 112 | / | / | / | /
CCN(C(=O)C1=COCCO1)c1nc2c(C)cccc2s1 | 473 | / | i | 94 | / | i | / | /
CCN1C(=NCc2ccccc2)N[C@@H](c2ccccc2)[C@H](C(=O)OC)[C@H]1C | 413 | 12 | 6.9* | 105 | 22 | i | 12* | i
C[C@H](CO)N1C[C@H](C)[C@@H](CN(C)Cc2ccc(C(=O)O)cc2)Oc2ncc(Br)cc2C1=O | / | / | / | 108 | / | / | / | /
COc1ccc(CCN2C(=O)c3ccccc3NC2c2cc(Cl)c(O)c(OC)c2)cc1 (centres undefined) | 462 | 11 | 8.3* | / | 2 | i | 24* | i
COc1cc(-c2noc(CCC(=O)NC3CCCC3)n2)cc(OC)c1OC | 197 | -2 | i | / | 0 | i | / | /
Cc1cc(OCC(=O)NCCCN2CCOCC2)c2c(C)cc(=O)oc2c1 | 100 | -11 | 6.5* | 99 | 1 | i | 60* | -52*
Cn1c(=O)c(=O)n(C)c2cc(N3CCCC3)c(NS(=O)(=O)c3ccc(Cl)cc3)cc21 | 383 | -12 | 6.6* | 99 | 0 | i | 55* | -55*
COc1ccc2c(c1OC)C(=O)OC2 | 0 | -14 | i | 102 | -13 | i | / | /
CSc1ccc(-c2sc(Nc3ccccc3)n[n+]2-c2ccccc2)cc1 | 320 | 17 | 8.2* | 102 | -24 | i | 15* | i
Cc1ccc(S(=O)(=O)CCC(=O)OCC(=O)Nc2cccc(S(=O)(=O)N3CCCCC3)c2)cc1 | / | / | / | 100 | / | / | / | /
c1ccc(-c2ccccc2OCCCN2CCCC2)cc1 | 259 | -2 | i | 72* | -4 | i | 2 | i
CCOC(=O)c1c(CSc2ccsc2)n(C)c2cc(Br)c(O)c(CN(C)C)c12 | 279 | 21 | 6.8* | 98 | -12 | i | 40* | i
Cn1ccnc1SCC(=O)NC1CCCC1 | 214 | 0 | i | 90 | -1 | i | / | /
Clc1ccc(-n2cccc2CN2CCc3c([nH]c4ccccc34)C2c2ccccn2)nc1 (centres undefined) | 212 | -13 | 7* | 100 | -17 | i | 40* | i
COc1ccc(C=NN=C2c3ccccc3-c3ccccc32)cc1OC | / | / | / | 104 | / | / | / | /
COc1ccc(Nc2nccc3c2ncn3C)cc1 | 171 | / | i | 104 | / | i | 61* | -56*
COc1ccc(CCNCc2ccc(OCc3ccc(Cl)nc3)c(OC)c2)cc1OC | 101 | 4 | 7.8* | / | -20 | i | 37* | i
CCc1ccc(OCC2c3cc(OC)c(OC)cc3CCN2C(=S)NCCOC)cc1 (centres undefined) | 348 | -2 | i | 105 | -28 | i | / | /

Screens as filed in PubChem BioAssay.
